Reference: ChEMBL document CHEMBL3091295, “Inhibitors of tissue-nonspecific alkaline phosphatase: design, synthesis, kinetics, biomineralization and cellular tests” (Bioorg Med Chem, 2013)
In brackets after ≈: the same amount, converted by molar mass. Activity calls are given as the source filed them. The calls are words filed in the database; no cut-off is given here.

Experiments:
[1] = Cytotoxicity against human Saos2 cells assessed as cell viability up to 10 uM by MTT assay; assay type: cell-based; conditions: saos-2
Procedure, shortened: (§1)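 MTT viability: cells seeded at 3 × 10^4 cells/cm2 and treated with ascorbic acid plus 7.5 mM β-glycerophosphate, with or without inhibitor (DMSO ≤0.1% v/v final). MTT at 0.5 mg/ml final for 4 h, then solubilization solution overnight at 37 °C. Absorbance at 550 and 690 nm as % of untreated control, mean ± SD. MG63: one pool in triplicate (n = 3). Saos-2: 3–4 pools in triplicate (n = 9–12).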

[2] = Solubility of the compound in water by UV spectrometric analysis; assay type: physicochemical
[3] = target: T1, Intestinal-type alkaline phosphatase (Homo sapiens, UniProt P09923); assay: Inhibition of intestinal alkaline phosphatase (unknown origin) assessed as para nitrophenylphosphate conversion to p-nitrophenolate at pH 10.4 incubated for 10 mins prior to substrate addition measured after 5 seconds by spectrophotometric analysis
T1 sequence (P09923 whole entry): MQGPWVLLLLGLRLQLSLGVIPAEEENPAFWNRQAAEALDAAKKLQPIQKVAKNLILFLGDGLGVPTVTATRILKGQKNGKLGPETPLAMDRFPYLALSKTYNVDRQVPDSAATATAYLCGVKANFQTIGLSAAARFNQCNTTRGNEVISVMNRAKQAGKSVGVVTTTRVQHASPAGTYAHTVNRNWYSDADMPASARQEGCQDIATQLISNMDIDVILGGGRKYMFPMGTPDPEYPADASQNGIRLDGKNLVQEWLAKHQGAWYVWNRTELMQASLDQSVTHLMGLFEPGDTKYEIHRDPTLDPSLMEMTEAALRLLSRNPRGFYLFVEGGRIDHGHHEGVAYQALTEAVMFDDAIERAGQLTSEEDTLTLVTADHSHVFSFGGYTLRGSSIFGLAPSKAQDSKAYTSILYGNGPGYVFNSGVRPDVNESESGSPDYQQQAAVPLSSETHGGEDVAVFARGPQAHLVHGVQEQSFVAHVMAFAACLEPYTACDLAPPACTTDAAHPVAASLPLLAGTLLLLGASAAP
Procedure, shortened: (§2)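 Enzyme (TNAP, PLAP or IAP; final 6.93–11.4 µg/ml) in buffer with inhibitor at 0–400 µM, added from 10 mM DMSO stock. Preincubated 10 min at 37 °C without substrate, then mixed with an equal volume of 0.1 mM pNPP in the same buffer and stirred 5 s. p-Nitrophenolate read at 400 nm (ε 18.5 cm⁻¹ mM⁻¹ at pH 10.4), final DMSO 4% v/v. Activity relative to the no-inhibitor control. pH 7.8 runs used 0.1 M Tris–HCl with 5 mM MgCl2 and 5 mM ZnCl2 at 37 °C.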

[4] = target: T1, Intestinal-type alkaline phosphatase; assay: Inhibition of intestinal alkaline phosphatase (unknown origin) assessed as para nitrophenylphosphate conversion to p-nitrophenolate at pH 7.8 incubated for 10 mins prior to substrate addition measured after 5 seconds by spectrophotometric analysis; procedure, shortened: as §2
[5] = target: T2, Alkaline phosphatase, placental type (Homo sapiens, UniProt P05187); assay: Inhibition of placental alkaline phosphatase (unknown origin) assessed as para nitrophenylphosphate conversion to p-nitrophenolate at pH 10.4 incubated for 10 mins prior to substrate addition measured after 5 seconds by spectrophotometric analysis; procedure, shortened: as §2
T2 sequence (P05187 whole entry): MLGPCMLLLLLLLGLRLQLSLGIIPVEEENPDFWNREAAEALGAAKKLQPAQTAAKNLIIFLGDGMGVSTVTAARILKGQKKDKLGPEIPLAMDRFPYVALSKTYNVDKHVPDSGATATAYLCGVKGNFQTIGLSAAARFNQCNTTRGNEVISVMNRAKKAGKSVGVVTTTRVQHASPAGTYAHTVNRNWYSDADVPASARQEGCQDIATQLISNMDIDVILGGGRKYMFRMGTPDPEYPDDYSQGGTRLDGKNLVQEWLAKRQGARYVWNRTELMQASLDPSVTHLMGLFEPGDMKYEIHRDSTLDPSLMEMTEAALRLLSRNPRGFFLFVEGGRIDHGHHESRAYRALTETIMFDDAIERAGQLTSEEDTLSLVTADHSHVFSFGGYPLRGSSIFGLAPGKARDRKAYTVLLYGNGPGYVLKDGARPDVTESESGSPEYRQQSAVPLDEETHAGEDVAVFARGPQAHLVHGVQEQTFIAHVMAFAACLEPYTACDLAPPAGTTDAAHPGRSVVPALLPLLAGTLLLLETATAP

[6] = target: T2, Alkaline phosphatase, placental type; assay: Inhibition of placental alkaline phosphatase (unknown origin) assessed as para nitrophenylphosphate conversion to p-nitrophenolate at pH 7.8 incubated for 10 mins prior to substrate addition measured after 5 seconds by spectrophotometric analysis; procedure, shortened: as §2
[7] = Uncompetitive inhibition of porcine kidney TNAP assessed as para nitrophenylphosphate conversion to p-nitrophenolate at pH 7.8 by Michaelis-Menten plot analysis; design: species or system Sus scrofa
Procedure, shortened: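 Porcine kidney TNAP activity measured with pNPP at pH 7.8 in 0.1 M Tris–HCl containing 5 mM MgCl2 and 5 mM ZnCl2 at 37 °C. Inhibitor was preincubated with enzyme for 10 min before substrate, and p-nitrophenolate was read at 400 nm to derive Ki.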

[8] = Inhibition of porcine kidney TNAP assessed as para nitrophenylphosphate conversion to p-nitrophenolate at pH 10.4 incubated for 10 mins prior to substrate addition measured after 5 seconds by spectrophotometric analysis; design: species or system Sus scrofa; procedure, shortened: as §2
[9] = Inhibition of porcine kidney TNAP assessed as para nitrophenylphosphate conversion to p-nitrophenolate at pH 7.8 incubated for 10 mins prior to substrate addition measured after 5 seconds by spectrophotometric analysis; design: species or system Sus scrofa; procedure, shortened: as §2
[10] = system: SAOS-2; assay: Reduction in ascorbic acid-induced mineralization in human Saos2 cells at 10 uM after 7 days by Alizarin Red S staining-based assay relative to control; assay type: functional
Procedure, shortened: (§3)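 Confluent cells were cultured 7 days in growth medium with ascorbic acid and 7.5 mM β-glycerophosphate, with or without inhibitor (DMSO ≤0.1% v/v). Saos-2 were grown in McCoy's 5A with 15% FBS. Mineral was stained with Alizarin Red S, destained with 3.6% w/v cetylpyridinium chloride in PBS pH 7.0 for 60 min at room temperature, and read at 562 nm. Results are % of control, mean ± SD; MG63 n = 3, Saos-2 n = 9–12.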

[11] = system: SAOS-2; assay: Reduction in beta-glycerophosphate-induced mineralization in human Saos2 cells at 10 uM after 7 days by Alizarin Red S staining-based assay relative to control; assay type: functional; procedure, shortened: as §3
[12] = system: MG-63; assay: Reduction in beta-glycerophosphate-induced mineralization in human MG63 cells at 10 uM after 7 days by Alizarin Red S staining-based assay; assay type: functional, cell-based; procedure, shortened: as §3
[13] = system: MG-63; assay: Reduction in ascorbic acid-induced mineralization in human MG63 cells at 10 uM after 7 days by Alizarin Red S staining-based assay; assay type: functional, cell-based; procedure, shortened: as §3
[14] = Cytotoxicity against human MG63 cells assessed as cell viability up to 10 uM by MTT assay; assay type: cell-based; conditions: mg-63; procedure, shortened: as §1
[15] = Solubility of the compound

solubility [2] [µM] | IC50 [3] [µM] | IC50 [4] [µM] | IC50 [5] [µM] | IC50 [6] [µM] | Ki [7] [µM] | IC50 [8] [µM] | IC50 [9] [µM] | solubility [15] [µM] | SMILES | Activity [1] | Activity [10] | Activity [11] | Activity [12] | Activity [13] | Activity [14]
1770 | > 400 | > 400 | > 400 | > 400 | 10.3 | 23.2 | 18.3 |  | Cl.Nc1ccc2sc(C3CN4C=CSC4=N3)cc2c1 (racemic) | Non-toxic | Active | Active |  |  | 
 | > 400 | > 400 | > 400 | > 400 | 30.5 | 62.9 | 23.2 | 200000 (≈ 40.9 mg/mL) | c1ccc([C@H]2CN3CCSC3=N2)cc1 [LEVAMISOLE] | Non-toxic | 33% | 33% | Active | Active | Non-toxic
6900 | > 400 | > 400 | > 400 | > 400 | 1.3 | 3.31 | 2.11 |  | Cl.O=[N+]([O-])c1ccc2sc(C3CN4C=CSC4=N3)cc2c1 (racemic) | Non-toxic | 25% | 25% |  |  | 
450 | > 400 | > 400 | > 400 | > 400 | 5 | 16.4 | 5.5 |  | Cl.c1ccc2sc(C3CN4CCSC4=N3)cc2c1 (racemic) | Non-toxic | Active | Active | Active | Active | Non-toxic
1300 | > 400 | > 400 | > 400 | > 400 | 3.9 | 13.1 | 4.4 |  | C1=CN2CC(c3cc4ccccc4s3)N=C2S1.Cl (racemic) | Non-toxic | Active | Active | Active | Active | Non-toxic
